Experimental data taken from ChEMBL document CHEMBL3804761, “Synthesis of a stable and orally bioavailable englerin analogue” (Bioorg Med Chem Lett, 2016).

What was measured:
Format in all cases: functional
[1] = tested on: MDA-MB-231; assay: Growth inhibition of human MDA-MB-231 cells incubated for 48 hrs by sulforhodamine B assay; conditions: MDA-MB-231, 48 h
In short: (§1)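 NCI 60-cell-line panel, standard protocol. Cells exposed to compound for two days, growth read by sulforhodamine B staining. Tested at five 10-fold dilutions, top concentration 100 µM, to give dose-response curves.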

[2] = Growth inhibition of human UACC62 cells incubated for 48 hrs by sulforhodamine B assay; conditions: UACC-62, 48 h
In short: (§2)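 Tested in the standard NCI 60-cell-line protocol with two-day drug exposure and a sulforhodamine B endpoint. Compounds were first screened at a single final concentration of 10 µM, reported as growth percent. They were then run as five 10-fold dilutions starting from a high concentration of 100 µM to give dose-response curves.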

[3] = Growth inhibition of human HOP62 cells assessed as cell growth at 10 uM incubated for 48 hrs by sulforhodamine B assay relative to control; conditions: HOP-62, 48 h, read-out: Activity
In short: (§3)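 Run in the standard NCI 60-cell-line screen. Cells were exposed to drug for two days, and the read-out was sulforhodamine B staining. Compound was tested at a single final concentration of 10 µM in every line, and results are reported as growth percent.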

[4] = tested on: A498; assay: Growth inhibition of human A498 cells incubated for 48 hrs by sulforhodamine B assay; conditions: A498, 48 h
[5] = tested on: NCI-H322M; assay: Growth inhibition of human NCI-H322M cells incubated for 48 hrs by sulforhodamine B assay; in short: as §1
[6] = Growth inhibition of human SF295 cells assessed as cell growth at 10 uM incubated for 48 hrs by sulforhodamine B assay relative to control; conditions: SF-295, 48 h, read-out: Activity; in short: as §3
[7] = tested on: T47D; assay: Growth inhibition of human T47D cells assessed as cell growth at 10 uM incubated for 48 hrs by sulforhodamine B assay relative to control; conditions: read-out: Activity
In short: (§4)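 NCI 60-cell line standard protocol, one-dose screen: single final concentration 10 µM, 2-day drug exposure, sulforhodamine B (SRB) endpoint; read-out is growth percent relative to untreated control.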

[8] = Growth inhibition of human SKOV3 cells assessed as cell growth at 10 uM incubated for 48 hrs by sulforhodamine B assay relative to control; conditions: SK-OV-3, 48 h, read-out: Activity; in short: as §3
[9] = tested on: NCI-H226; assay: Growth inhibition of human NCI-H226 cells assessed as cell growth at 10 uM incubated for 48 hrs by sulforhodamine B assay relative to control; conditions: NCI-H226, 48 h, read-out: Activity; in short: as §3
[10] = tested on: ACHN; assay: Growth inhibition of human ACHN cells assessed as cell growth at 10 uM incubated for 48 hrs by sulforhodamine B assay relative to control; conditions: read-out: Activity; in short: as §3
[11] = Growth inhibition of human OVCAR5 cells incubated for 48 hrs by sulforhodamine B assay; conditions: OVCAR-5, 48 h; in short: as §1
[12] = Growth inhibition of human SF539 cells assessed as cell growth at 10 uM incubated for 48 hrs by sulforhodamine B assay relative to control; conditions: SF-539, 48 h, read-out: Activity
In short: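 Single-dose screen in the NCI 60-cell-line panel at one final concentration of 10 µM. Two-day drug exposure with a sulforhodamine B endpoint. Values are growth percent for each cell line.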

[13] = tested on: SK-MEL-2; assay: Growth inhibition of human SK-MEL-2 cells incubated for 48 hrs by sulforhodamine B assay; conditions: SK-MEL-2, 48 h; in short: as §1
[14] = Growth inhibition of human UACC257 cells incubated for 48 hrs by sulforhodamine B assay; conditions: UACC-257, 48 h; in short: as §2
[15] = tested on: SK-MEL-28; assay: Growth inhibition of human SK-MEL-28 cells incubated for 48 hrs by sulforhodamine B assay; conditions: SK-MEL-28, 48 h; in short: as §1
[16] = tested on: SR; assay: Growth inhibition of human SR cells incubated for 48 hrs by sulforhodamine B assay; in short: as §2
[17] = Growth inhibition of human Hs 578T cells assessed as cell growth at 10 uM incubated for 48 hrs by sulforhodamine B assay relative to control; conditions: read-out: Activity
[18] = Growth inhibition of human RPMI8226 cells assessed as cell growth at 10 uM incubated for 48 hrs by sulforhodamine B assay relative to control; conditions: RPMI-8226, 48 h, read-out: Activity; in short: as §3
[19] = tested on: HT-29; assay: Growth inhibition of human HT-29 cells incubated for 48 hrs by sulforhodamine B assay; conditions: HT-29, 48 h; in short: as §1
[20] = tested on: 786-0; assay: Growth inhibition of human 786-0 cells assessed as cell growth at 10 uM incubated for 48 hrs by sulforhodamine B assay relative to control; conditions: 786-0, 48 h, read-out: Activity; in short: as §3
[21] = Growth inhibition of human SW620 cells incubated for 48 hrs by sulforhodamine B assay; conditions: SW-620, 48 h; in short: as §2
[22] = tested on: NCI/ADR-RES; assay: Growth inhibition of human NCI/ADR-RES cells incubated for 48 hrs by sulforhodamine B assay; in short: as §1
[23] = Growth inhibition of human MOLT4 cells incubated for 48 hrs by sulforhodamine B assay; conditions: MOLT-4, 48 h; in short: as §1
[24] = Growth inhibition of human OVCAR8 cells assessed as cell growth at 10 uM incubated for 48 hrs by sulforhodamine B assay relative to control; conditions: OVCAR-8, 48 h, read-out: Activity; in short: as §3
[25] = tested on: NCI-H460; assay: Growth inhibition of human NCI-H460 cells assessed as cell growth at 10 uM incubated for 48 hrs by sulforhodamine B assay relative to control; conditions: NCI-H460, 48 h, read-out: Activity; in short: as §3
[26] = tested on: 786-0; assay: Growth inhibition of human 786-0 cells incubated for 48 hrs by sulforhodamine B assay; conditions: 786-0, 48 h; in short: as §1
[27] = Growth inhibition of human UACC257 cells assessed as cell growth at 10 uM incubated for 48 hrs by sulforhodamine B assay relative to control; conditions: UACC-257, 48 h, read-out: Activity; in short: as §4
[28] = Growth inhibition of human COLO205 cells assessed as cell growth at 10 uM incubated for 48 hrs by sulforhodamine B assay relative to control; conditions: COLO 205, 48 h, read-out: Activity; in short: as §3
[29] = Growth inhibition of human TK10 cells incubated for 48 hrs by sulforhodamine B assay; conditions: TK-10, 48 h; in short: as §2
[30] = read-out: pLC50 (the source's name) (converted)

CC(C)[C@@]12C[C@@H](NC(=O)CO)[C@@](C)(O1)[C@@H]1CC[C@@H](C)[C@H]1[C@@H]2OC(=O)/C=C/c1ccccc1
GI50 [1]: 24.5 µM | CC50 [1, 30]: > 50.1 µM | TGI ([1]; read-out: pTGI (converted)): > 50.1 µM | GI50 [2]: 15.1 µM | LC50 (lethal concentration, 50% net cell kill) [2]: > 50.1 µM | TGI ([2]; read-out: pTGI (converted)): > 50.1 µM | growth at 10 µM [3]: 86.8% | LC50 [4]: 29.5 µM | GI50 ([4]; read-out: GI50): 0.162 µM | GI50 ([4]; read-out: pGI50 (converted)): 0.162 µM | TGI ([4]; read-out: pTGI (converted)): 2.45 µM | GI50 [5]: > 50.1 µM | LC50 [5]: > 50.1 µM | TGI ([5]; read-out: pTGI (converted)): > 50.1 µM | growth at 10 µM [6]: 90.6% | growth at 10 µM [7]: 76.3% | growth at 10 µM [8]: 101% | growth at 10 µM [9]: 90.8% | growth at 10 µM [10]: 8.01% | GI50 [11]: 23.4 µM | LC50 [11]: > 50.1 µM | TGI ([11]; read-out: pTGI (converted)): > 50.1 µM | growth at 10 µM [12]: 97.2% | GI50 [13]: 14.8 µM | LC50 [13]: > 50.1 µM | TGI ([13]; read-out: pTGI (converted)): 37.2 µM | GI50 [14]: 10.5 µM | CC50 [14, 30]: > 50.1 µM | TGI ([14]; read-out: pTGI (converted)): 45.7 µM | GI50 [15]: 20.9 µM | LC50 [15]: > 50.1 µM | TGI ([15]; read-out: pTGI (converted)): > 50.1 µM | GI50 [16]: 13.5 µM | LC50 [16]: > 50.1 µM | TGI ([16]; read-out: pTGI (converted)): 37.2 µM | growth at 10 µM [17]: 9% | growth at 10 µM [18]: 90.6% | GI50 [19]: 16.6 µM | LC50 [19]: > 50.1 µM | TGI ([19]; read-out: pTGI (converted)): > 50.1 µM | growth at 10 µM [20]: 73.1% | GI50 [21]: 22.4 µM | LC50 (50% lethal concentration) [21]: > 50.1 µM | TGI ([21]; read-out: pTGI (converted)): > 50.1 µM | GI50 [22]: 3.47 µM | LC50 [22]: > 50.1 µM | TGI ([22]; read-out: pTGI (converted)): > 50.1 µM | GI50 [23]: 15.8 µM | LC50 [23]: > 50.1 µM | TGI ([23]; read-out: pTGI (converted)): > 50.1 µM | growth at 10 µM [24]: 51.5% | growth at 10 µM [25]: 108% | GI50 [26]: 3.63 µM | LC50 [26]: > 50.1 µM | TGI ([26]; read-out: pTGI (converted)): 24 µM | growth at 10 µM [27]: 104% | growth at 10 µM [28]: 96.4% | GI50 [29]: 28.8 µM | CC50 [29, 30]: > 50.1 µM | TGI ([29]; read-out: pTGI (converted)): > 50.1 µM
